# High-throughput results deposited in PubChem by Johns Hopkins Ion Channel Center.
# A selection: hits, their analogues and other compounds. The true share with any hit is near 3.5%.
# RGS4 pot: potentiators or activators of RGS4; HEK293 M3R/inducible RGS4, carbachol calcium flux Fluo4; hits give low values; B-score at 10 µM; hit rate 0.92% among 310,000; AID 463111;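 active means B-score of the integrated calcium signal more than 4 SD below the library mean, with starting fluorescence not abnormally high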;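 further: negative B-score means reduced calcium response which marks RGS4 activation or potentiation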
#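 Assay system: HEK293 FlpIn-TREx cells, stable M3R, doxycycline-inducible RGS4 / Probe or stimulus: carbachol, ECmax concentration / Times: overnight RGS4 induction, 30 min dye load 37 °C, 20 min compound RT / Signal: kinetic calcium fluorescence imaging with Fluo4-AM dye, 2 µM / Measure: Agonist-evoked peak-minus-minimum fluorescence over baseline, integrated ratio, B score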
# MrgX1 PAM: human MrgX1 positive allosteric modulation, primary screen; Q96LB2; MrgX1-HEK293, Fluo-4 calcium flux, FDSS; hits give high values; B-score at 10 µM; hit rate 0.63% among 310,000; AID 588675;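 active means plate-corrected calcium response at least 3 library SD above typical, normal starting fluorescence, not activating the receptor alone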;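 further: compound read alongside a low EC10 to EC30 dose of BAM8-22 agonist; peak minus trough fluorescence over baseline measured at the second addition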
# Target sequence (Q96LB2 whole entry, looked up): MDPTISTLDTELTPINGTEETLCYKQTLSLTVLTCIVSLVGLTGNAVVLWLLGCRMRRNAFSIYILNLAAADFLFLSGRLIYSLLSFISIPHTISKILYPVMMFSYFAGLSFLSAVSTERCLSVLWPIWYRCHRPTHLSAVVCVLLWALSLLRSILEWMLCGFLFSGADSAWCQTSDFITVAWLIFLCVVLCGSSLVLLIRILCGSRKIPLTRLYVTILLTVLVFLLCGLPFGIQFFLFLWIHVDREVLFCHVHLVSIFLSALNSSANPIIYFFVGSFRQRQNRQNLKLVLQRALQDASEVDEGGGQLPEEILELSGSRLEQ
# MrgX1 ag: agonists of human MrgX1 receptor; Q96LB2; MrgX1-HEK293 cells, Fluo-4 calcium fluorescence, agonist mode; hits give high values; B-score at 10 µM; hit rate 0.44% among 310,000; AID 588627;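 active means calcium response B-score plate-corrected fluorescence ratio at least 3 library SD, with starting fluorescence B-score inside 5 SD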
#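 System – MrgX1-expressing HEK293 cells · Incubation – cells plated overnight, dye loaded 0.5 h 37 °C, 0.5 h room temperature · Technique – kinetic Fluo-4 NW fluorescence of intracellular calcium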
# MrgX1 antag: antagonists of human MrgX1 receptor | B-score at 10 µM | AID 588676 | hit rate 1.3% among 310,000 | MRGX1-HEK293 calcium flux, Fluo-4, BAM8-22 antagonism; hits give low values | Q96LB2;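 active means calcium-response B-score plate-corrected more than 3 library SD below zero, starting fluorescence within 5 deviations, no agonist response on first addition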;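 further: peak minus trough fluorescence over baseline after final BAM8-22 challenge near maximal dose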
# RGS4 inh: human RGS4 inhibition; HEK293 M3R/RGS4 inducible, Fluo-4 calcium flux; hits give high values; triggered by carbachol at its EC20; B-score at 10 µM; hit rate 0.45% among 310,000;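 active means B-score, a plate-corrected calcium signal, over three deviations above library mean, with baseline fluorescence within five deviations of library mean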;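 further: RGS4 expression induced by doxycycline in cells with stable M3 receptor; B-score is computed from the integrated fluorescence ratio over baseline after carbachol; higher B-score means a larger calcium signal and so more RGS4 inhibition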
# Target sequence (P49798 whole entry, looked up): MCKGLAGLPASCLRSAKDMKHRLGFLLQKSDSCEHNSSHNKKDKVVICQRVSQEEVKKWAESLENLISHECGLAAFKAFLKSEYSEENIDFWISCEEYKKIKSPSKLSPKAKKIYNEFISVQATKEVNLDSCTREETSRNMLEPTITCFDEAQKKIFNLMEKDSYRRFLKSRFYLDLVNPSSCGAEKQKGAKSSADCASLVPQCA
# MrgX1 antag conf: confirmation of human MrgX1 receptor antagonists. shares compounds with MrgX1 antag. MrgX1-HEK293, BAM8-22 calcium flux, Fluo-4; hits give low values. remaining BAM8-22 calcium response % of control (hits give low values), % at 10 µM. hit rate 19% among 2,300. AID 602420;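 active means remaining agonist calcium response no higher than 100% minus 3 SD of agonist-only control wells, with starting fluorescence near control levels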;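 further: agonist BAM8-22 given at a near maximal EC90 to ECmax level; peak minus minimum fluorescence divided by baseline after agonist addition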
# HEK293 Ca flux: counter-screen for MrgX1 antagonists: effect in parental HEK293 cells; shares compounds with MrgX1 antag; Fluo-4 calcium fluorescence, FDSS; fluorescence ratio F(max-min)/F0 at 10 µM; hit rate 2% among 4,000; AID 624111;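 active means duplicate-averaged calcium fluorescence ratio at least three times the standard deviation of buffer wells, a nonspecific response in parental cells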
# HEK293 Ca counter: counter-screen for MrgX1 allosteric activators: effect in parental HEK293 cells | hit rate 0.4% among 4,000 | fluorescence ratio F(max-min)/F0 at 10 µM | parental HEK293 calcium flux, Fluo-4 fluorescence ratio; hits give high values | shares compounds with MrgX1 antag | AID 624114;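 active means calcium fluorescence ratio, averaged over duplicates, at least 3 SD of the buffer-well ratio, meaning a nonspecific response in receptor-free cells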;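 further: untransfected parental HEK293 lacking MrgX1 used as counterscreen for MrgX1 allosteric activators; fluorescence change taken during the second addition on a kinetic imager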
# HEK293 Ca cntr2: counter-screen for MrgX1 activators: effect in parental HEK293 cells; shares compounds with MrgX1 antag; Fluo-4 calcium fluorescence (FDSS); hits give high values; fluorescence ratio F(max-min)/F0 at 10 µM; hit rate 8.7% among 4,000; AID 624115;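 active means calcium fluorescence ratio at least three times the spread of buffer wells, meaning a non-specific response in parental cells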
# * hit, by the source's call; i = inactive; · = no result given.
SMILES,RGS4 pot,MrgX1 PAM,MrgX1 ag,MrgX1 antag,RGS4 inh,MrgX1 antag conf,HEK293 Ca flux,HEK293 Ca counter,HEK293 Ca cntr2
Cc1cccc(N(C)S(=O)(=O)c2cccc3nsnc23)c1,i,i,i,-5.02*,i,i,i,i,i
CCCCn1cnc2c(c(-c3ccccc3)c(-c3ccccc3)n2Cc2ccco2)c1=N,i,i,i,-14.2*,i,i,i,i,i
COc1ccc(S(=O)(=O)n2ccc(C(C)Oc3ccc(-c4ccccc4)c(F)c3)n2)cc1 (stereo not given),i,i,i,-6.63*,i,i,i,i,i
O=C(O)CCc1ccc(-c2ccc(Cl)cc2)o1,i,i,i,i,i,·,·,·,·
Cc1ccc(Nc2c3c(nc4ncnn24)CCC3)cc1,i,i,i,-7.23*,i,i,i,i,i
Cc1ccc(Cl)cc1N1CCN(C(=O)CN(C2CCCCC2)S(C)(=O)=O)CC1,i,i,i,-12.2*,i,i,i,i,i
CCOc1ccc(C(=O)N2CCN(c3ccccn3)CC2)cc1OCC,i,i,i,-4.81*,i,i,i,i,67.7*
COc1ccc(CNC(=O)CCSCc2ccccc2C)cc1,i,i,i,i,i,·,·,·,·
Fc1ccccc1CN1CCCCCCC1,i,i,i,i,i,·,·,·,·
O=C1c2cccc3c(N4CCCCC4)ccc(c23)C(=O)N1c1cccc(O)c1,i,i,i,-5.16*,i,i,i,i,i
CN(C)S(=O)(=O)N1CCC(Oc2cccc(C(=O)NC3CCCCC3)c2)CC1,i,i,i,i,i,·,·,·,·
Cc1ccccc1NC(=O)CCN1CCCCCC1,i,i,i,-6.08*,i,i,i,i,i
O=C1CCC(C(=O)O)N1 (stereo not given),i,i,i,i,i,·,·,·,·
COc1ccc(CNC(=O)CN(C)S(=O)(=O)c2ccc(Cl)cc2)cc1,i,i,i,i,i,·,·,·,·
O=C(CN(Cc1ccccc1)S(=O)(=O)c1ccc(F)cc1)NCc1cccnc1,i,i,i,i,i,·,·,·,·
CC(OC(=O)CCN=C1NS(=O)(=O)c2ccccc21)C(=O)N(C)c1ccccc1 (stereo not given),i,i,i,-10.6*,i,i,i,i,i
COc1cccc(C(=O)COc2ccc3c(C)cc(=O)oc3c2)c1,i,i,i,-5.1*,i,83.4%*,i,i,i
O=C(Cn1cnc2c(oc3ccccc32)c1=O)c1ccccc1,i,i,i,-8.16*,i,i,i,i,i
CC1CCN(C(=O)c2cc(F)c(F)cc2Cl)CC1,i,i,i,-5.18*,i,i,i,i,i
COc1ccc(NC(=O)C2=CCN(S(=O)(=O)c3ccccc3)CC2)cc1OC,i,i,i,i,i,·,·,·,·
COc1ccccc1NC(=O)Cc1noc(CSc2nnc(N)s2)n1,i,i,i,-7.73*,i,i,i,i,i
CCc1ccc(NC(=O)CCCNC(=O)Cn2cnc3sc(C)c(C)c3c2=O)cc1,i,i,i,i,i,·,·,·,·
Cc1cc2nc(CO)[nH]c2cc1C,i,i,i,i,i,·,·,·,·
Cc1ccc(-c2cc(C(=O)Nc3ccc(S(=O)(=O)Nc4ncccn4)cc3)c3ccccc3n2)cc1,i,i,i,-5.68*,i,i,i,i,i
O=C(Nc1nc(-c2ccc(Cl)s2)cs1)c1cccs1,i,i,i,i,i,·,·,·,·
SMILES,RGS4 pot,MrgX1 PAM,MrgX1 ag,MrgX1 antag,RGS4 inh,MrgX1 antag conf,HEK293 Ca flux,HEK293 Ca counter,HEK293 Ca cntr2
COc1ccc(NC(=O)c2nnn(Cc3ccc(SC)cc3)c2N)c(OC)c1,i,i,i,-4.68*,i,i,i,i,i
CCn1ncc(CN2CCC(Oc3cc(C(=O)NC4CC4)ccc3OC)CC2)c1C,i,i,i,i,i,·,·,·,·
CCOC(=O)c1sc2nc(NC(=O)C(C)(C)C)sc2c1C,i,i,i,-5.06*,i,79.1%*,i,i,i
COc1cc2c(cc1OC)CC(=O)NC=C2,i,i,i,i,i,·,·,·,·
COc1cccc(C(=O)N2CCN(C(=O)c3cccc4ccccc34)CC2)c1OC,i,i,i,-4.9*,i,85.4%*,i,i,i
COc1ccc(-c2cc(C)no2)cc1S(=O)(=O)NCC(C)c1ccccc1 (stereo not given),i,i,i,-6.66*,i,i,i,i,i
Cc1ccc(NC(=O)c2[nH]cnc2C(=O)NN)cc1,i,i,i,i,i,·,·,·,·
CC1CCCN(C(=O)C2c3ccccc3C(=O)N3CCc4ccccc4C23)C1 (stereo not given),i,i,i,-5.54*,i,i,i,i,i
COc1ccc(N2CCN(Cc3nc(-c4ccccc4)no3)CC2)cc1,i,i,i,i,i,·,·,·,·
CCS(=O)(=O)N1CCC(NC(=O)C(Cc2cccc(OC)c2OC)NC(C)=O)CC1 (stereo not given),i,·,·,·,i,·,·,·,·
CCC(Sc1nc2ncccc2[nH]1)C(=O)NCCc1ccccc1 (stereo not given),i,i,i,-8.71*,i,i,i,i,i
Cc1[nH]c2ccccc2c1/C=N/NC(N)=S,i,i,i,i,i,·,·,·,·
COc1ccc(NC2=C(Cl)C(=O)N(c3ccccc3)C2=O)c(OC)c1,i,i,i,i,i,·,·,·,·
CC(C)N1CC23C=CC(O2)C(C(=O)OCc2ccccc2)C3C1=O (stereo not given),i,i,i,-5*,i,i,i,i,i
O=C1CC(N2CCC(O)(c3ccc(Br)cc3)CC2)C(=O)N1c1ccc(Cl)cc1 (stereo not given),i,i,i,-6.54*,i,i,i,i,i
COc1ccc(OC)c(NC(=O)CCN2CC(C)OC(C)C2)c1 (stereo not given),i,i,i,i,i,·,·,·,·
COc1ccc(C)cc1NC(=O)c1nnn(Cc2cc(C)ccc2C)c1N,i,i,i,-5.18*,i,i,i,i,i
